Reference: ChEMBL document CHEMBL3085642, “Synthesis and evaluation of novel 4-nitropyrrole-based 1,3,4-oxadiazole derivatives as antimicrobial and anti-tubercular agents” (Eur J Med Chem, 2013)
In brackets after ≈: the same amount, converted by molar mass.

Columns and labels:
[1] = test system: Bacillus spizizenii; assay: Antibacterial activity against Bacillus subtilis ATCC 6633 by two fold broth dilution method; type: functional
[2] = test system: Staphylococcus aureus; assay: Antibacterial activity against methicillin-resistant Staphylococcus aureus ATCC 43866 by broth dilution method; type: functional
[3] = test system: Klebsiella pneumoniae; assay: Antibacterial activity against Klebsiella pneumoniae by two fold broth dilution method; type: functional
[4] = test system: Staphylococcus aureus; assay: Antibacterial activity against Staphylococcus aureus ATCC 25923 by two fold broth dilution method; type: functional
[5] = test system: Candida albicans; assay: Antifungal activity against Candida albicans after 48 hrs by two fold agar dilution method; type: functional
Summary of the method: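 Two-fold serial dilutions in DMSO were tested against C. albicans by agar dilution. Cultures were incubated for 48 h at 35 °C and growth was monitored. MIC was taken as the lowest concentration (highest dilution) that arrested fungal growth.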

[6] = test system: Mycobacterium tuberculosis; assay: Antitubercular activity against Mycobacterium tuberculosis H37Rv after 7 days by resazurin microtitre assay; type: functional; settings: 168 h
[7] = test system: Escherichia coli; assay: Antibacterial activity against Escherichia coli ATCC 25922 by two fold broth dilution method; type: functional
[8] = test system: Staphylococcus aureus; assay: Antibacterial activity against methicillin-susceptible Staphylococcus aureus ATCC 35556 by broth dilution method; type: functional
[9] = test system: Vero; assay: Cytotoxicity against african green monkey Vero cells after 72 hrs by MTT assay; type: cell-based; settings: Chlorocebus sabaeus
Summary of the method: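 Vero cells were exposed to compounds for 72 h. Viability was measured by cellular conversion of MTT into formazan (non-radioactive proliferation assay), and the cytotoxic concentration was reported as IC50.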

[10] = test system: Staphylococcus aureus; assay: Ratio of ciprofloxacin MIC to compound MIC against Staphylococcus aureus ATCC 25923; type: functional
[11] = test system: Candida albicans; assay: Ratio of ampotericin-B MIC to compound MIC against Candida albicans; type: functional
[12] = test system: Staphylococcus aureus; assay: Ratio of ciprofloxacin MIC to compound MIC against methicillin-susceptible Staphylococcus aureus ATCC 35556; type: functional

Row | SMILES | MIC [1] | MIC [2] | MIC [3] | MIC [4] | MIC [5] | MIC [6] | MIC [7] | MIC [8] | IC50 [9] | Ratio [10] | Ratio [11] | Ratio [12]
1 | O=[N+]([O-])c1c[nH]c(-c2nnc(C3CCCNC3)o2)c1 (configuration not stated) | 3.12 µg/mL (≈ 11.9 µM) | 3.12 µg/mL (≈ 11.9 µM) | 25 µg/mL (≈ 95 µM) | 1.56 µg/mL (≈ 5.93 µM) | 3.12 µg/mL (≈ 11.9 µM) | 12.5 µg/mL (≈ 47.5 µM) | 3.12 µg/mL (≈ 11.9 µM) | 1.56 µg/mL (≈ 5.93 µM) | 318 µM | – | – | –
2 | O=[N+]([O-])c1c[nH]c(-c2nnc(-c3ccco3)o2)c1 | 1.56 µg/mL (≈ 6.34 µM) | 3.12 µg/mL (≈ 12.7 µM) | 25 µg/mL (≈ 102 µM) | 0.78 µg/mL (≈ 3.17 µM) | 3.12 µg/mL (≈ 12.7 µM) | 42.8 µg/mL (≈ 174 µM) | 3.12 µg/mL (≈ 12.7 µM) | 1.56 µg/mL (≈ 6.34 µM) | 370 µM | 2 | – | –
3 | O=[N+]([O-])c1c[nH]c(-c2nnc(-c3cccc([N+](=O)[O-])c3O)o2)c1 | 3.12 µg/mL (≈ 9.85 µM) | 3.12 µg/mL (≈ 9.85 µM) | 25 µg/mL (≈ 78.8 µM) | 1.56 µg/mL (≈ 4.92 µM) | 3.12 µg/mL (≈ 9.85 µM) | 1.8 µg/mL (≈ 5.67 µM) | 6.25 µg/mL (≈ 19.7 µM) | 1.56 µg/mL (≈ 4.92 µM) | 498 µM | – | – | –
4 | NNC(=O)c1ccncc1 [ISONIAZID] | – | – | – | – | – | 0.4 µg/mL (≈ 2.92 µM) | – | – | – | – | – | –
5 | O=[N+]([O-])c1c[nH]c(-c2nnc(Cc3ccc(F)c4ccccc34)o2)c1 | 3.12 µg/mL (≈ 9.24 µM) | 3.12 µg/mL (≈ 9.24 µM) | 25 µg/mL (≈ 73.9 µM) | 1.56 µg/mL (≈ 4.61 µM) | 3.12 µg/mL (≈ 9.24 µM) | 64.8 µg/mL (≈ 192 µM) | 3.12 µg/mL (≈ 9.24 µM) | 1.56 µg/mL (≈ 4.61 µM) | 229 µM | – | – | –
6 | Cn1cc([N+](=O)[O-])cc1-c1nnc(-c2cccs2)o1 | 1.56 µg/mL (≈ 5.65 µM) | 1.56 µg/mL (≈ 5.65 µM) | 50 µg/mL (≈ 181 µM) | 0.78 µg/mL (≈ 2.82 µM) | 1.56 µg/mL (≈ 5.65 µM) | – | 6.25 µg/mL (≈ 22.6 µM) | 1.56 µg/mL (≈ 5.65 µM) | 521 µM | 2 | 2 | –
7 | N#Cc1ccc(-c2nnc(-c3cc([N+](=O)[O-])c[nH]3)o2)cc1 | 3.12 µg/mL (≈ 11.1 µM) | 3.12 µg/mL (≈ 11.1 µM) | 25 µg/mL (≈ 88.9 µM) | 1.56 µg/mL (≈ 5.55 µM) | 3.12 µg/mL (≈ 11.1 µM) | 26.8 µg/mL (≈ 95.3 µM) | 3.12 µg/mL (≈ 11.1 µM) | 1.56 µg/mL (≈ 5.55 µM) | 199 µM | – | – | –
8 | COc1ccc(-c2nnc(-c3cc([N+](=O)[O-])c[nH]3)o2)cc1 | 3.12 µg/mL (≈ 10.9 µM) | 3.12 µg/mL (≈ 10.9 µM) | 25 µg/mL (≈ 87.3 µM) | 1.56 µg/mL (≈ 5.45 µM) | 3.12 µg/mL (≈ 10.9 µM) | 34 µg/mL (≈ 119 µM) | 6.25 µg/mL (≈ 21.8 µM) | 1.56 µg/mL (≈ 5.45 µM) | 409 µM | – | – | –
9 | O=[N+]([O-])c1c[nH]c(-c2nnc(-c3cccs3)o2)c1 | 1.56 µg/mL (≈ 5.95 µM) | 3.12 µg/mL (≈ 11.9 µM) | 25 µg/mL (≈ 95.3 µM) | 1.56 µg/mL (≈ 5.95 µM) | 6.25 µg/mL (≈ 23.8 µM) | 87.1 µg/mL (≈ 332 µM) | 1.56 µg/mL (≈ 5.95 µM) | 3.12 µg/mL (≈ 11.9 µM) | 418 µM | – | – | –
10 | COc1cc(/C=C/c2nnc(-c3cc([N+](=O)[O-])c[nH]3)o2)ccc1O | 3.12 µg/mL (≈ 9.52 µM) | 3.12 µg/mL (≈ 9.52 µM) | 100 µg/mL (≈ 305 µM) | 3.12 µg/mL (≈ 9.52 µM) | 25 µg/mL (≈ 76.2 µM) | 23.7 µg/mL (≈ 72.2 µM) | 3.12 µg/mL (≈ 9.52 µM) | 1.56 µg/mL (≈ 4.75 µM) | 220 µM | – | – | –
11 | Cn1cc([N+](=O)[O-])cc1-c1nnc(-c2ccns2)o1 | 1.56 µg/mL (≈ 5.63 µM) | 1.56 µg/mL (≈ 5.63 µM) | 12.5 µg/mL (≈ 45.1 µM) | 0.78 µg/mL (≈ 2.81 µM) | 1.56 µg/mL (≈ 5.63 µM) | – | 6.25 µg/mL (≈ 22.5 µM) | 0.39 µg/mL (≈ 1.41 µM) | 320 µM | 2 | 2 | 2
12 | O=[N+]([O-])c1c[nH]c(-c2nnc(-c3ccccc3O)o2)c1 | 3.12 µg/mL (≈ 11.5 µM) | 3.12 µg/mL (≈ 11.5 µM) | 25 µg/mL (≈ 91.8 µM) | 1.56 µg/mL (≈ 5.73 µM) | 3.12 µg/mL (≈ 11.5 µM) | 2.1 µg/mL (≈ 7.71 µM) | 1.56 µg/mL (≈ 5.73 µM) | 1.56 µg/mL (≈ 5.73 µM) | 375 µM | – | – | –
13 | Cc1ccc(-c2nnc(-c3cc([N+](=O)[O-])c[nH]3)o2)s1 | 3.12 µg/mL (≈ 11.3 µM) | 3.12 µg/mL (≈ 11.3 µM) | 25 µg/mL (≈ 90.5 µM) | 1.56 µg/mL (≈ 5.65 µM) | 3.12 µg/mL (≈ 11.3 µM) | – | 6.25 µg/mL (≈ 22.6 µM) | 1.56 µg/mL (≈ 5.65 µM) | 329 µM | – | – | –
14 | Cn1cc([N+](=O)[O-])cc1-c1nnc(-c2ccco2)o1 | 1.56 µg/mL (≈ 6 µM) | 1.56 µg/mL (≈ 6 µM) | 50 µg/mL (≈ 192 µM) | 0.78 µg/mL (≈ 3 µM) | 1.56 µg/mL (≈ 6 µM) | 60.2 µg/mL (≈ 231 µM) | 3.12 µg/mL (≈ 12 µM) | 1.56 µg/mL (≈ 6 µM) | 190 µM | 2 | 2 | –
15 | Cn1cc([N+](=O)[O-])cc1-c1nnc(-c2cc3cc(Cl)ccc3[nH]2)o1 | 1.56 µg/mL (≈ 4.54 µM) | 1.56 µg/mL (≈ 4.54 µM) | 12.5 µg/mL (≈ 36.4 µM) | 0.39 µg/mL (≈ 1.13 µM) | 1.56 µg/mL (≈ 4.54 µM) | 24 µg/mL (≈ 69.8 µM) | 1.56 µg/mL (≈ 4.54 µM) | 0.39 µg/mL (≈ 1.13 µM) | 743 µM | 3 | – | –
16 | O=[N+]([O-])c1c[nH]c(-c2nnc(Cc3ccccc3F)o2)c1 | 1.56 µg/mL (≈ 5.41 µM) | 3.12 µg/mL (≈ 10.8 µM) | 25 µg/mL (≈ 86.7 µM) | 1.56 µg/mL (≈ 5.41 µM) | 3.12 µg/mL (≈ 10.8 µM) | 0.46 µg/mL (≈ 1.6 µM) | 1.56 µg/mL (≈ 5.41 µM) | 1.56 µg/mL (≈ 5.41 µM) | 620 µM | – | – | –
